The term inhibition denotes the change of the read-out against control, counted positive when it falls. The IC50 is the concentration at which inhibition is half-maximal.

The target of series [1] is T1, Sortase A (Staphylococcus aureus) (UniProt Q9S446).
T1 sequence (whole entry): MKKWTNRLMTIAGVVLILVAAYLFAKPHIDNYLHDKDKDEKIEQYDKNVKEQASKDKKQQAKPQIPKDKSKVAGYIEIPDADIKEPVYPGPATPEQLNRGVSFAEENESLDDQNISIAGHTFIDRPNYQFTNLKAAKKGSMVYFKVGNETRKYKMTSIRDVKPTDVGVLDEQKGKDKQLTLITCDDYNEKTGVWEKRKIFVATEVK
Nature of the series: Inhibition of recombinant Staphylococcus aureus wild type truncated C-terminal His6 tagged Srt A at 200 uM using Abz-Leu-Pro-Glu-Thr-Gly-Lys(Dnp)-NH2 as substrate preincubated for 15 mins followed by substrate addition measured after 60 mins by FRET assay relative to control. The procedure, abridged:
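FRET read-out: cleavage of the internally quenched substrate relieves Dnp quenching of the Abz fluorophore, and the resulting fluorescence reports SrtA activity. Compound at 200 µM, 15 min preincubation with enzyme. Inhibition reported as mean ± SD, n = 3.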

The subject of series [2] is Staphylococcus aureus. Nature of the series: Growth inhibition of Staphylococcus aureus CCUG 17621 measured after 18 to 24 hrs by broth microdilution assay. Format: organism-based. Background: In broth dilution the organism is exposed to a series of concentrations in liquid medium.
Series [3] has as its system Staphylococcus aureus. The series can be described thus: Growth inhibition of Staphylococcus aureus CCUG 15915 measured after 18 to 24 hrs by broth microdilution assay. Format: organism-based.
In a further series the test system is Escherichia coli. Nature of the series: Growth inhibition of Escherichia coli CCUG 17620 measured after 18 to 24 hrs by broth microdilution assay. The settings on record: in vitro. Format: organism-based.
The target in series [4] is T2, Sortase A (Staphylococcus aureus, UniProt Q9S446).
T2 sequence (Q9S446 whole entry): T1 sequence (whole entry)
The series can be described thus: Inhibition of recombinant Staphylococcus aureus wild type truncated C-terminal His6 tagged Srt A using Abz-Leu-Pro-Glu-Thr-Gly-Lys(Dnp)-NH2 as substrate preincubated for 15 mins followed by substrate addition measured after 60 mins by FRET assay.

Series [5] addresses T1, Sortase A (Staphylococcus aureus). The series can be described thus: Binding affinity to Staphylococcus aureus SrtA by ligand based 1D CPMG relaxation dispersion NMR analysis. The procedure, abridged: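 Ligand-observed 1D NMR: spectrum of ligand alone, then ligand with SrtA, acquired after a delay acting as a T2 filter. Binding is scored as a drop in ligand signal intensity.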

The target is the same in series [6]. Nature of the series: (§1) Inhibition of recombinant Staphylococcus aureus wild type truncated C-terminal His6 tagged Srt A using Abz-Leu-Pro-Glu-Thr-Gly-Lys(Dnp)-NH2 as substrate preincubated for 30 mins followed by substrate addition measured after 60 mins by FRET assay in presence of 0.5 mM reducing agent, DTT.
The target is the same in series [7]. Nature of the series: Covalent ligand binding to recombinant Staphylococcus aureus wild type truncated C-terminal His6 tagged SrtA assessed as enzyme modifications by measuring nicotinamido-thiadiazolyl thio (+235.98265 Da, +C8H4N4OS2) and nitrobenzyl-thio (+167.00410, +C7H5NO2S) fragments at 200 uM by LCMS analysis.
Series [8] shares this target. The series can be described thus: Inhibition of recombinant Staphylococcus aureus wild type truncated C-terminal His6 tagged Srt A at 200 uM using Abz-Leu-Pro-Glu-Thr-Gly-Lys(Dnp)-NH2 as substrate preincubated for 6.3 hrs followed by substrate addition measured after 60 mins by FRET assay relative to control.
For series [9] the target is unchanged. The series can be described thus: Irreversible ligand binding to Staphylococcus aureus SrtA using (Abz-Leu-Pro-Glu-Thr-Gly-Lys(Dnp)-NH2 as substrate by competitive binding based 1D CPMG relaxation dispersion NMR analysis. The procedure, abridged: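 Ligand-observed CPMG competition: the ligand–SrtA sample is challenged with a known binder for the same site. Signal recovery indicates displacement and reversible binding; no recovery indicates irreversible binding.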

Series [10] has as its target T2, Sortase A. The series can be described thus: Inhibition of recombinant Staphylococcus aureus wild type truncated C-terminal His6 tagged Srt A using Abz-Leu-Pro-Glu-Thr-Gly-Lys(Dnp)-NH2 as substrate preincubated for 30 mins followed by substrate addition measured after 60 mins by FRET assay.
Series [11] deals with T1, Sortase A (Staphylococcus aureus). Nature of the series: Covalent ligand binding to recombinant Staphylococcus aureus wild type truncated C-terminal His6 tagged SrtA assessed as enzyme modifications by measuring aminothiadiazolyl-thio (+130.96119 Da, +C2HN3S2) and nitrobenzyl-thio (+167.00410, +C7H5NO2S) fragments at 200 uM by LCMS analysis.
Series [12] shares this target. The series can be described thus: Reversible ligand binding to Staphylococcus aureus SrtA using (Abz-Leu-Pro-Glu-Thr-Gly-Lys(Dnp)-NH2 as substrate by NMR competitive displacement analysis. The procedure, abridged:
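Ligand-observed CPMG NMR uses a delay acting as a T2 filter. Spectra are taken of the ligand alone, then after SrtA is added, then after a known binder is added to compete for the site. Recovery of the ligand signal marks reversible, competitive binding.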

Series [13] has the same target. Nature of the series: Inhibition of recombinant Staphylococcus aureus wild type truncated C-terminal His6 tagged Srt A at 167 uM using Abz-Leu-Pro-Glu-Thr-Gly-Lys(Dnp)-NH2 as substrate preincubated for 15 mins followed by substrate addition measured after 60 mins by FRET assay relative to control. The procedure, abridged:
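FRET activity assay with an internally quenched substrate. Cleavage by SrtA separates the Abz donor from the Dnp quencher, and the increase in fluorescence is read. Compound at 167 µM with 15 min incubation. Percent inhibition is given as mean ± SD, n = 2.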

Series [14] shares this target. The series can be described thus: Binding affinity to Staphylococcus aureus 15N-labeled SrtA by protein based 2D SOFAST-HMQC NMR analysis.
In series [15] the target is T2, Sortase A. The series is described as §1.

The source made the active and inactive calls. The rule behind the calls is not given here.

Take `Nc1nnc(SCc2cccc([N+](=O)[O-])c2)s1`: the inhibition in series [1] was found to be 11%. In addition, the MIC with Staphylococcus aureus [2], against Staphylococcus aureus [3] and against Escherichia coli was above 256 µg/mL throughout. The IC50 at Sortase A [4] was determined as 521 µM. In addition, the outcome in series [5] was Active.

In the case of `CC(=O)Nc1nnc(SCc2cccc([N+](=O)[O-])c2)s1`, the inhibition in [1] stood at 18%. Also, the MIC in the series on Staphylococcus aureus [2], in the series on Staphylococcus aureus [3] and in the series with Escherichia coli was above 256 µg/mL in each case.

Regarding `CCSc1c(S)cnn(-c2ccccc2)c1=O`, the IC50 on Sortase A [4] came out at 3 µM.

With `O=[N+]([O-])c1ccc(CSc2nnc(N3CCOCC3)s2)cc1`, the inhibition in [1] came to 104%. For the same molecule, the IC50 at Sortase A [4] stood at 9 µM. Further, in series [5], the outcome was Active.

Consider `O=C(Nc1nnc(SCc2ccc([N+](=O)[O-])cc2)s1)c1ccncc1`, for which the inhibition in series [1] turned out to be 99%. Also, the IC50 at Sortase A [4] was determined as 42 µM. For the same molecule, the outcome in series [5] was inactive.

On to `O=C(Nc1nnc(SCc2cccc([N+](=O)[O-])c2)s1)c1ccncc1`, for which, in series [1], the inhibition was 8%. For the same molecule, the MIC with Staphylococcus aureus [2], in the series with Staphylococcus aureus [3] and in the series on Escherichia coli was above 256 µg/mL each time. The result in series [5] was Active.

`Nc1nnc(SCc2ccc3ccccc3c2)s1`: the inhibition in series [1] is 13%.

`Nc1nnc(SCCc2cccc([N+](=O)[O-])c2)s1`: the inhibition in series [1] is 13%. In addition, the result in series [5] was inactive.

Consider `Nc1nnc(Sc2ccccc2)s1`, for which, in series [1], the inhibition was 25%. For the same molecule, the result in series [5] was inactive.

For the molecule `O=[N+]([O-])c1cccc(CSc2nnc(Br)s2)c1`, the inhibition in series [1] was 19%.

`FC(F)(F)c1ccnc(Sc2nc[nH]n2)n1`: the IC50 at Sortase A [4] turned out to be 19 µM.

In the case of `O=C(Nc1nnc(SCc2ccc([N+](=O)[O-])cc2)s1)c1cccnc1`, the inhibition result in series [6] was “inactive”. The inhibition in [1] was found to be 100%. For the same molecule, the IC50 on Sortase A [4] came out at 3.8 µM. Further, the outcome in series [5] was inactive. Besides, the result in series [7] was Active.

Turning to `Nc1nnc(SCc2ccc(F)cc2)s1`, the inhibition in series [1] is 5%. The result in series [5] was inactive.

As to `N#Cc1ccc(CSc2nnc(N)s2)cc1`, the inhibition in series [1] amounted to 2%. For the same molecule, the result in [5] was inactive.

For the molecule `O=[N+]([O-])c1cccc(CSc2nnc(N3CCNCC3)s2)c1`, the inhibition in [1] came to 27%; in series [8], 38%. The MIC in the series on Staphylococcus aureus [2], against Staphylococcus aureus [3] and in the series on Escherichia coli was above 256 µg/mL each time. In addition, the outcome in [5] was inactive.

With `O=C(Nc1nnc(SCc2cccc([N+](=O)[O-])c2)s1)c1ccco1`, in series [1], the inhibition was determined as 6%.

As to `N#Cc1ccccc1CSc1nnc(N)s1`, the inhibition in [1] worked out at 1%. Besides, the MIC in the series on Staphylococcus aureus [2], in the series on Staphylococcus aureus [3] and against Escherichia coli was above 256 µg/mL throughout. Also, on Sortase A [4], the IC50 worked out at 1740 µM. The outcome in [5] was Active.

`O=C(Nc1nnc(SCc2cccc([N+](=O)[O-])c2)s1)c1cccnc1`: in series [1], the inhibition was 13%.

With `CC(C)n1c(S)nc2c1c(=O)n(C)c(=O)n2C`, on Sortase A [4], the IC50 was determined as 50 µM. In addition, the result in [9] was Active.

As for `O=[N+]([O-])c1cccc(CSc2nnc(N3CCOCC3)s2)c1`, in series [1], the inhibition came to 29%. The MIC against Staphylococcus aureus [2], in the series with Staphylococcus aureus [3] and with Escherichia coli was above 256 µg/mL each time. Moreover, in [5], the outcome was Active.

For `Nc1nnc(Sc2ccc([N+](=O)[O-])cc2)s1`, the inhibition in [1] stood at 35%. Also, the IC50 result on Sortase A [10] is recorded as “Not Active”. In addition, the result in [5] was inactive.

Turning to `O=[N+]([O-])c1ccc(CSc2nnc(N3CCNCC3)s2)cc1`, the inhibition in [1] came out at 80%. Moreover, at Sortase A [4], the IC50 is 71 µM. Moreover, the outcome in series [5] was Active.

In the case of `Nc1nnc(SCc2ccc([N+](=O)[O-])cc2)s1`, in series [6], the inhibition result is “inactive”. For the same molecule, the inhibition in [1] is 101%. The MIC against Staphylococcus aureus [2], in the series on Staphylococcus aureus [3] and with Escherichia coli was above 256 µg/mL each time. In addition, the IC50 at Sortase A [4] came to 26 µM. Besides, the result in [11] and in series [5] was Active.

Regarding `Nc1nnc(Sc2ccc([N+](=O)[O-])c3nonc23)s1`, in series [6], the inhibition entry was “inactive”. Further, the outcome in series [12], in [5] and in series [14] was Active. Also, the IC50 on Sortase A [4] was in the range of 6 to 6.2 µM. In addition, the inhibition in series [13] turned out to be 101%.

In the case of `O=c1c(O)c(-c2ccc(O)cc2O)oc2cc(O)cc(O)c12` [MORIN], the IC50 on Sortase A [15] stood at 19 µM.

For the molecule `O=[N+]([O-])c1cccc(CSc2nnc(Nc3cccnc3)s2)c1`, in series [1], the inhibition turned out to be 37%.

Turning to `Nc1nnc(SCc2ccccc2)s1`, the inhibition in series [1] was 0%. In addition, the outcome in series [5] was inactive.

With `CC(=O)Nc1nnc(SCc2ccc([N+](=O)[O-])cc2)s1`, in series [1], the inhibition came to 94%. In addition, on Sortase A [4], the IC50 was found to be 127 µM. In series [5], the outcome was Active.

The values are drawn from ChEMBL document CHEMBL4396929, “Discovery and development of substituted thiadiazoles as inhibitors of Staphylococcus aureus Sortase A” (Bioorg Med Chem, 2019).
